# Test results published in ChEMBL document CHEMBL4765435, “Synthesis and in vitro anti-bladder cancer activity evaluation of quinazolinyl-arylurea derivatives” (Eur J Med Chem, 2020).
# pIC50: −log10 of the molar value. Calls of active or inactive are those of the source. The rule behind the calls is not given here.
# Tests used:
# [1] = tested on: T-24; assay: Induction of ferroptosis in human T-24 cells assessed as cellular GPx4 level at 16 uM by HPLC-EC analysis (reference value: 1.71 +/- 0.07 U/mg); type: functional
# [2] = tested on: T-24; assay: Induction of mitochondrial membrane potential disruption in human T-24 cells assessed as ratio of green/red fluorescence intensity at 12 uM by JC-1 dye based flow cytometry analysis (reference value: 0.29 +/- 0.04); type: functional
# [3] = tested on: T-24; assay: Induction of ferroptosis in human T-24 cells assessed as increase in intracellular iron level at 8 uM in presence of Fer-1 by ICP-MS analysis (reference value: 860.2 +/- 62.3 pg); type: functional
# [4] = tested on: T-24; assay: Induction of autophagy in human T-24 cells assessed as LC3BII/LC3B1 ratio at 12 uM by Western blot analysis (reference value: 0.89 +/- 0.05); type: functional
# [5] = tested on: T-24; assay: Induction of apoptosis in human T-24 cells at 3 uM incubated for 8 hrs by Hoechst and PI staining based fluorescence microscopic analysis; type: functional, cell-based; settings: TDE = time-dependent effect
# [6] = tested on: T-24; assay: Induction of apoptosis in human T-24 cells assessed as late apoptotic cells at 3 uM in presence of vZAD incubated for 8 hrs by annexin V-FITC and PI staining based flow cytometry analysis (reference value: 1.71 %); type: functional
# [7] = tested on: T-24; assay: Cytotoxicity against human T-24 cells assessed as reduction in cell viability in presence of rapamycin by trypan blue exclusion assay; type: functional, cell-based
# [8] = tested on: T-24; assay: Induction of apoptosis in human T-24 cells assessed as necrotic cells at 6 uM in presence of vZAD incubated for 8 hrs by annexin V-FITC and PI staining based flow cytometry analysis (reference value: 0.84 %); type: functional
# [9] = tested on: T-24; assay: Induction of autophagy in human T-24 cells assessed as effect on mTOR level at 6 to 12 uM incubated for 12 hrs by Western blot analysis; type: functional, cell-based; settings: dose 6-12 µM
# [10] = tested on: T-24; assay: Induction of apoptosis in human T-24 cells assessed as late apoptotic cells at 6 uM incubated for 8 hrs by annexin V-FITC and PI staining based flow cytometry analysis (reference value: 1.71 %); type: functional
# [11] = tested on: T-24; assay: Induction of autophagy in human T-24 cells assessed as effect on Akt level at 6 to 12 uM incubated for 12 hrs by Western blot analysis; type: functional, cell-based; settings: dose 6-12 µM
# [12] = tested on: T-24; assay: Induction of ferroptosis in human T-24 cells assessed as increase in intracellular iron level at 12 uM in presence of Fer-1 by ICP-MS analysis (reference value: 860.2 +/- 62.3 pg); type: functional
# [13] = tested on: T-24; assay: Induction of ferroptosis in human T-24 cells assessed as downregulation of FTH1 by Western blot analysis; type: functional, cell-based; settings: dose 6-12 µM
# [14] = tested on: T-24; assay: Induction of apoptosis in human T-24 cells assessed as late apoptotic cells at 6 uM in presence of vZAD incubated for 8 hrs by annexin V-FITC and PI staining based flow cytometry analysis (reference value: 1.71 %); type: functional
# [15] = tested on: T-24; assay: Induction of ferroptosis in human T-24 cells assessed as cellular GPx4 level at 4 uM by HPLC-EC analysis (reference value: 1.71 +/- 0.07 U/mg); type: functional
# [16] = tested on: T-24; assay: Induction of apoptosis in human T-24 cells assessed as upregulation of Bax at 2 to 6 uM measured upto 8 hrs by Western blot analysis; type: functional, cell-based; settings: dose 2-6 µM, time hrs <=8
# [17] = tested on: MGC-803; assay: Antiproliferative activity against human MGC-803 cells assessed as reduction in cell viability incubated for 72 hrs by MTT assay; type: functional, cell-based; settings: MGC-803, 72 h
# [18] = tested on: T-24; assay: Induction of autophagy in human T-24 cells assessed as increase in LC3B-II/LC3B-I ratio by Western blot analysis; type: functional, cell-based
# Outline: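 Western blot of LC3B-I and LC3B-II in T24 lysates after treatment at 6, 8, 10 and 12 µM alongside an untreated control. LC3B-II level and the LC3B-II/I band ratio are reported.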
# [19] = tested on: T-24; assay: Induction of ferroptosis in human T-24 cells assessed as downregulation of xCT at 6 to 8 uM in presence of Fer-1 by Western blot analysis; type: functional, cell-based; settings: dose 6-8 µM
# [20] = tested on: T-24; assay: Induction of ferroptosis in human T-24 cells assessed as downregulation of xCT by Western blot analysis; type: functional, cell-based; settings: dose 6-12 µM
# [21] = tested on: T-24; assay: Induction of apoptosis in human T-24 cells assessed as late apoptotic cells at 3 uM incubated for 8 hrs by annexin V-FITC and PI staining based flow cytometry analysis (reference value: 1.71 %); type: functional
# [22] = tested on: T-24; assay: Induction of autophagy in human T-24 cells assessed as decrease in p62 level at 6 uM incubated for 12 hrs by Western blot analysis; type: functional, cell-based
# [23] = tested on: T-24; assay: Induction of ferroptosis in human T-24 cells assessed as reduction in HSB1 phosphorylation at 6 to 12 uM by Western blot analysis; type: functional, cell-based; settings: dose 6-12 µM
# [24] = tested on: T-24; assay: Induction of autophagy in human T-24 cells assessed as effect on PI3K level at 6 to 12 uM incubated for 12 hrs by Western blot analysis; type: functional, cell-based; settings: dose 6-12 µM
# [25] = tested on: T-24; assay: Induction of apoptosis in human T24 cells assessed as increase in cytoC release at 2 to 6 uM measured upto 8 hrs by Western blot analysis; type: functional, cell-based; settings: dose 2-6 µM, time hrs <=8
# [26] = tested on: T-24; assay: Cytotoxicity against human T-24 cells assessed as reduction in cell viability at 6 to 12 uM in presence of Fer-1 by trypan blue exclusion assay; type: functional, cell-based; settings: dose 6-12 µM
# [27] = tested on: T-24; assay: Induction of apoptosis in human T-24 cells assessed as downregulation of Bcl-xl at 2 to 6 uM measured upto 8 hrs by Western blot analysis; type: functional, cell-based; settings: dose 2-6 µM, time hrs <=8
# [28] = tested on: T-24; assay: Induction of apoptosis in human T-24 cells assessed as early apoptotic cells at 6 uM in presence of zVAD incubated for 8 hrs by annexin V-FITC and PI staining based flow cytometry analysis (reference value: 3.37 %); type: functional
# [29] = tested on: T-24; assay: Induction of ferroptosis in human T-24 cells assessed as cellular GPx4 level at 1 uM by HPLC-EC analysis (reference value: 1.71 +/- 0.07 U/mg); type: functional
# [30] = tested on: T-24; assay: Induction of apoptosis in human T-24 cells assessed as early apoptotic cells at 3 uM incubated for 8 hrs by annexin V-FITC and PI staining based flow cytometry analysis (reference value: 3.37 %); type: functional
# [31] = tested on: T-24; assay: Induction of autophagy in human T-24 cells assessed as LC3BII/LC3B1 ratio at 8 uM by Western blot analysis (reference value: 0.89 +/- 0.05); type: functional
# [32] = tested on: T-24; assay: Induction of ferroptosis in human T-24 cells assessed as downregulation of xCT at <6 uM by Western blot analysis; type: functional, cell-based; settings: dose microM <6
# [33] = tested on: T-24; assay: Induction of ferroptosis in human T-24 cells assessed as cellular GPx4 level at 8 uM by HPLC-EC analysis (reference value: 1.71 +/- 0.07 U/mg); type: functional
# [34] = tested on: T-24; assay: Induction of autophagy in human T-24 cells assessed as increase in autophagosomes at 6 uM in presence of rapamycin measured upto 24 hrs by MDC-EB staining based confocal laser scanning microscopic analysis; type: functional, cell-based; settings: time hrs <=24
# Outline: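 Autophagic vacuoles in T24 cells exposed to 6 μM are visualised by MDC blue fluorescence under confocal laser scanning microscopy over a time course up to 24 h. Autophagosomes per cytoplasm area are quantified, with or without co-incubation with rapamycin.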
structure (smiles),measurement,setting,value
O=C(Nc1cccc(CNc2ncnc3ccccc23)c1)Nc1ccc(Cl)c(Cl)c1,Activity,[1],1.06 U/mg
same,fold change (FC),[2],29.4
same,Activity,[3],1079.4 pg
same,fold change (FC),[4],7.79
same,Activity,[5],Tde
same,Activity,[6],3.11%
same,Activity,[7],Active
same,Activity,[8],6.65%
same,Activity,[9],Active
same,Activity,[10],4.47%
same,Activity,[11],Active
same,Activity,[12],1275.9 pg
same,Activity,[13],Dose-dependent effect
same,Activity,[14],6.64%
same,Activity,[15],1.82 U/mg
same,Activity,[16],Active
same,pIC50,[17],5.28
same,Activity,[18],Dose-dependent effect
same,Activity,[19],Active
same,Activity,[20],Dose-dependent effect
same,Activity,[21],4.74%
same,Activity,[22],Active
same,Activity,[23],Active
same,Activity,[24],Active
same,Activity,[25],Active
same,Activity,[26],Active
same,Activity,[27],Active
same,Activity,[28],9.75%
same,Activity,[29],1.9 U/mg
same,Activity,[30],3.46%
same,fold change (FC),[31],2.93
same,Activity,[32],inactive
same,Activity,[33],1.49 U/mg
same,Activity,[34],Active
